Assay outcomes from PubChem.
Rows were chosen to be rich in hits. Some 1.7% of all compounds tested hit in one or more screens of this group.
Scp-1 inhibitor: Scp-1 phosphatase inhibitors, primary screen, biochemical, colorimetric, uHTS; Carboxy-terminal domain RNA polymerase II polypeptide A small phosphatase 1 (Homo …; Recombinant Scp1, phosphopeptide, malachite green phosphate absorbance; inhibition, % at 20 µM; actives 0.88% (n = 340,000);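 active = inhibition above about 50% at 20 µM, limit read from the data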;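 note: plate controls were DMSO wells with enzyme for no effect and wells lacking enzyme for full effect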
Target sequence (Q9GZU7 76-261 limits assumed): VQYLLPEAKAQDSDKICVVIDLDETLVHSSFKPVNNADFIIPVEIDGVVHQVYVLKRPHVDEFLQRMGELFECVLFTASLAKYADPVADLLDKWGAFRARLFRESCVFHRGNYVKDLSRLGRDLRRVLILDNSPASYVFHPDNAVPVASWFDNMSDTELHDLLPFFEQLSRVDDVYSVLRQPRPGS
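Test system: SCP-1 catalytic domain; Buffer or medium: Acidic Tris acetate buffer with magnesium and detergent; Also added: Phosphorylated 17-residue peptide substrate; Compound: single 20 µM dose, 1% DMSO; Schedule: enzyme reaction 45 min at room temperature, colour 5 min, stabilisation 30 min; Signal: Phosphate-binding colour reagent, absorbance read at 630 nm.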
SUMO1 PPI mod: modulators of SUMO1 protein-protein interactions, primary screen, biochemical, uHTS | Small ubiquitin-related modifier 1 (Homo sapiens), P63165 | SUMO1 binding to a labelled peptide, TR-FRET, 1 h | inhibition, % at 20 µM | actives 0.33% (n = 360,000) | AID 602429, 2012; in the data active = inhibition above about 37%
Target sequence (P63165 whole entry, looked up): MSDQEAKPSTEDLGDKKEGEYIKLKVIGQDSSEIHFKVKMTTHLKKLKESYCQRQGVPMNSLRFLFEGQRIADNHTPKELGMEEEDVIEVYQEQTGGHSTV
STEP block: STEP phosphatase inhibitors, primary screen, biochemical, fluorescence intensity, uHTS; recombinant STEP, OMFP fluorogenic substrate; actives 0.25% (n = 360,000); Tyrosine-protein phosphatase non-receptor type 5 (Homo sapiens), P54829; inhibition, % at 20 µM;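 active = inhibition at 20 µM, scaled per plate between control wells, above about 37%, limit read from the data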;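 note: 0% = DMSO with enzyme and substrate and 100% = substrate only without enzyme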
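Assay system: isolated STEP enzyme. Buffer or medium: pH 6.0 Bis-Tris with DTT and Tween 20. Also added: fluorogenic phosphatase substrate OMFP at 25 µM final. Dosing: 20 µM, 1% DMSO. Timing: 20 min reaction, room temperature, in the dark. Measured by: fluorescence intensity, excitation 480 nm, emission 540 nm. Evaluation: normalized % inhibition.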
LMPTP block: LMPTP phosphatase inhibitors, primary screen, biochemical, fluorescence intensity, uHTS. Low molecular weight phosphotyrosine protein phosphatase (Homo sapiens), P24666. recombinant LMPTP-A, OMFP fluorogenic substrate. inhibition, % at 20 µM. actives 0.22% (n = 360,000);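 active = compounds that cut the enzyme signal by at least half of the control window in the single-dose screen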;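 note: plate controls were DMSO wells with enzyme plus substrate for no effect and substrate without enzyme for full effect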
Target sequence (P24666 whole entry, looked up): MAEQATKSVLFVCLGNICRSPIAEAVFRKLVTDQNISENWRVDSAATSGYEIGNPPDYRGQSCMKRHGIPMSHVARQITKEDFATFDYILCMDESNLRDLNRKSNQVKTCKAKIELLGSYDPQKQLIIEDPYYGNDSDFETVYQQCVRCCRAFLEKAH
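Assay system: LMPTP-A phosphatase enzyme | Input: 0.625 nM enzyme | Also added: Fluorogenic phosphatase substrate OMFP at 400 µM final | Compound dosing: One test concentration per compound, 20 µM, with 3% DMSO overall | Schedule: 50 min enzyme reaction at room temperature, protected from light | Signal: Fluorescence intensity | Benchmarks: no-enzyme and uninhibited controls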
DNMT1 inh: human DNMT1 methyltransferase inhibitors, primary screen, biochemical, molecular beacon, fluorescence, HinP1I cleavage, uHTS | inhibition (reported as % activation of signal), % at 10 µM | DNA (cytosine-5)-methyltransferase 1 (Homo sapiens), P26358 | actives 0.83% (n = 360,000); in the data active = inhibition above about 50%
Scp-1 conf: Scp-1 phosphatase inhibitors, retest, confirmation, biochemical, colorimetric, single concentration; shares compounds with Scp-1 inhibitor; actives 61% (n = 2,500); recombinant SCP-1 catalytic domain, phosphate release, malachite green absorbance; AID 540281, 2011; inhibition, % at 20 µM;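 note: plate controls were DMSO with enzyme for no effect and buffer wells lacking enzyme for full effect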
MG interference: colorimetric readout interference by compounds, confirmation, artefact control for Scp-1 inhibitor project, biochemical, single concentration; 2,500 tested, under 10 active; Colorimetric interference counterscreen, malachite green absorbance 630 nm; apparent inhibition (interference), % at 20 µM; shares compounds with Scp-1 inhibitor;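 note: compounds added after enzyme reaction finished so only phosphate colour detection is probed; plate controls were DMSO wells with completed Scp-1 reaction for no effect and substrate wells lacking enzyme for full effect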
Scp1 DSF: Scp-1 binding by thermal shift, confirmation, orthogonal assay for Scp-1 inhibitor project, biophysical, differential scanning fluorimetry; shares compounds with Scp-1 inhibitor; Recombinant SCP1, Sypro Orange thermal shift Tm; thermal shift relative to vanadate control, % at 40 µM; actives 25% (n = 1,500); AID 540329, 2011;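 active = substances whose mean melting-temperature shift, as a percentage of the reference inhibitor's shift, reaches about 5.3%, limit read from the data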;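 note: 0% = Tm of DMSO wells and 100% = Tm with sodium orthovanadate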
* hit, by the source's call.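 Rule for the calls, unless noted: active = inhibition of at least 30% at 20 µM; inactive = the rest.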

How did Cc1cc(C)c(C#N)c(Cl)n1 do in these assays?
Scp-1 inhibitor: 66.3*; SUMO1 PPI mod: 3.8; STEP block: -0.6; LMPTP block: -0.5; DNMT1 inh: -0.1; Scp-1 conf: -24.6; MG interference: -21.4

How did CCCCC1(C)OC(=O)C(=Cc2ccc(-c3ccc(Cl)c(C(=O)O)c3)o2)C(=O)O1 (stereo unspecified) do in these assays?
Scp-1 inhibitor: 59.5*; SUMO1 PPI mod: 16.7; STEP block: 11.1; LMPTP block: 0.0; DNMT1 inh: 36.6; Scp-1 conf: 44.6*; MG interference: -12.0; Scp1 DSF: -27.6

How did N/C(=N\OC(=O)c1ccc(Br)cc1)c1cccc([N+](=O)[O-])c1 do in these assays?
Scp-1 inhibitor: 64.8*; SUMO1 PPI mod: -21.5; STEP block: 1.9; LMPTP block: 0.2; DNMT1 inh: 9.7; Scp-1 conf: 62.3*; MG interference: -18.9; Scp1 DSF: 1.3

How did COc1ccc(S(=O)(=O)N2CCOCC2)cc1NC(=O)c1ccncc1 do in these assays?
Scp-1 inhibitor: -12.0; SUMO1 PPI mod: 4.9; STEP block: -0.9; LMPTP block: -0.7; DNMT1 inh: 2.6

What do the screens show for `O=C(Cc1ccccc1)N/N=C/c1ccc(OC(=O)/C=C\c2ccco2)cc1`?
Scp-1 inhibitor: -1.1; SUMO1 PPI mod: 0.0; STEP block: -0.3; LMPTP block: 0.2; DNMT1 inh: -0.9

How did Cc1ccc2nc(NC(=O)c3ccco3)sc2c1 do in these assays?
Scp-1 inhibitor: -7.5; SUMO1 PPI mod: 1.0; STEP block: -4.7; LMPTP block: 0.2; DNMT1 inh: -1.1

Results for Cc1ccc(C(=O)NCCCNC(=O)COc2ccccc2Cl)cn1 ?
Scp-1 inhibitor: 57.9*; SUMO1 PPI mod: -4.6; STEP block: -1.4; LMPTP block: -1.3; DNMT1 inh: -0.5; Scp-1 conf: -4.6; MG interference: -8.7

What do the screens show for `Cn1c(=O)[nH]c(=O)c2c1nc(N/N=C/c1ccncc1)n2Cc1ccc(Cl)cc1`?
Scp-1 inhibitor: -3.3; SUMO1 PPI mod: 5.7; STEP block: 31.5; LMPTP block: 4.8; DNMT1 inh: 0.1

How did CCCCN(C(=O)CC1CCCC1)c1c(N)n(CCCC)c(=O)[nH]c1=O do in these assays?
Scp-1 inhibitor: -5.5; SUMO1 PPI mod: -4.8; STEP block: -2.1; LMPTP block: -1.3; DNMT1 inh: 5.2

What do the screens show for `O=C1Nc2ccccc2C1=Nc1ccc(S(=O)(=O)Nc2nccs2)cc1`?
Scp-1 inhibitor: 80.0*; SUMO1 PPI mod: 88.3*; STEP block: 37.7; LMPTP block: 3.1; DNMT1 inh: 4.3; Scp-1 conf: 73.0*; MG interference: -5.2; Scp1 DSF: 12.7*

Results for C=CCn1c(SC(F)F)nc2scc(-c3ccco3)c2c1=O ?
Scp-1 inhibitor: -5.2; SUMO1 PPI mod: 0.9; STEP block: 5.6; LMPTP block: 3.7; DNMT1 inh: 3.3

What do the screens show for `O=C(NNC(=O)c1ccc(Cl)cc1Cl)c1ccc2ccccc2c1`?
Scp-1 inhibitor: 50.0; SUMO1 PPI mod: -7.6; STEP block: 9.6; LMPTP block: 11.4; DNMT1 inh: 13.1; Scp-1 conf: -4.9; MG interference: -9.3
